This is an account of results in ChEMBL document CHEMBL2390924, “Further studies on bis-charged tetraazacyclophanes as potent inhibitors of small conductance Ca(2+)-activated K+ channels” (Eur J Med Chem, 2013).

SMILES strings stand for the structures.

Assay [1] has as its target Small conductance calcium-activated potassium channel protein 3 (Rattus norvegicus, UniProt P70605). The experiment in a line: Inhibition of KCa2.3 in Sprague-Dawley rat superior cervical ganglion neurons assessed as inhibition of afterhyperpolarization by electrophysiological assay. Summed up:
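Afterhyperpolarization (AHP) recorded from rat sympathetic ganglion neurons. The reported value is the concentration giving a 50% reduction in AHP amplitude.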

Assay [2] has as its target Small conductance calcium-activated potassium channel protein 3 (Rattus norvegicus) (UniProt P70605). Put plainly: Inhibition of KCa2.3 in Sprague-Dawley rat superior cervical ganglion neurons assessed as inhibition of afterhyperpolarization by electrophysiological assay relative to UCL1848. In short, it runs like this:
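AHP recorded from rat sympathetic ganglion neurons. The equi-effective molar ratio is the test-compound concentration giving 50% AHP inhibition divided by the UCL 1848 concentration giving 50% inhibition, both measured in the same experiment. Each compound was tested on 3–5 neurons.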
Target sequence in this assay (P70605 whole entry): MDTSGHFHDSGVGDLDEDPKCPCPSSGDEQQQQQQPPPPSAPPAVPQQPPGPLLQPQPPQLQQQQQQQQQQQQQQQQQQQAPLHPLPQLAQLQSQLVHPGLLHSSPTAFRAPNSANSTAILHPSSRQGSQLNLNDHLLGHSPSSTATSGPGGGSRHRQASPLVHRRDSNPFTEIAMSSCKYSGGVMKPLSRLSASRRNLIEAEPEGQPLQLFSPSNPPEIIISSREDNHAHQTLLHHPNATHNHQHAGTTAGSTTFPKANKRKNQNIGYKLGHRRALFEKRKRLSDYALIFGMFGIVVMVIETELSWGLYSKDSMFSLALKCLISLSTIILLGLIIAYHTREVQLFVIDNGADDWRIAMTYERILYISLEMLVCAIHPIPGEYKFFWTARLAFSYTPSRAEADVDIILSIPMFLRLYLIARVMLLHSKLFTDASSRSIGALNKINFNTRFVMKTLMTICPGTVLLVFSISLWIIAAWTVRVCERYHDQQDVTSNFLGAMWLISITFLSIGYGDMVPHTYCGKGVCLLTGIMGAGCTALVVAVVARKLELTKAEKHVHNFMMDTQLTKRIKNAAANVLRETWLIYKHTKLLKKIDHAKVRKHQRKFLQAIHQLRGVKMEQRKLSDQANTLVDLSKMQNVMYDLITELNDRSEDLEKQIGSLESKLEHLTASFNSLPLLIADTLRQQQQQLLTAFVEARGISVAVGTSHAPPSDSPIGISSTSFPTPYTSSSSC

Assay [3] has the same target. The experiment in a line: Inhibition of KCa2.3 in rat superior cervical ganglion neurons.
Target sequence in this assay (P70605 whole entry, looked up): as the sequence (P70605 whole entry) above

Chain of Small conductance calcium-activated potassium channel protein 3 (P70605 whole entry): as above

The term IC50 denotes the midpoint of a concentration-inhibition curve. Regarding `c1ccc2c(c1)c1cc[n+]2CCCCC[n+]2ccc(c3ccccc32)NCCCCCN1`, the IC50 in assay [1] came out at 2.7 nM.

With `COc1ccc2c3cc[n+](c2c1)CCCCC[n+]1ccc(c2ccc(OC)cc21)NCCCCCN3`, the EMR in assay [2] came to 1.1. The IC50 in assay [1] is 3 nM.

`FC(F)(F)c1ccc2c(c1)c1cc[n+]2Cc2cccc(c2)C[n+]2ccc(c3cc(C(F)(F)F)ccc32)NCc2ccc(cc2)CN1`: in assay [2], the EMR came to 11. Also, the IC50 in assay [1] was determined as 27 nM.

In the case of `c1cc2cc(c1)CNc1cc[n+](c3ccccc13)CCCCC[n+]1ccc(c3ccccc31)NC2` [listing 1 of 3 here], the IC50 in assay [1] was 33 nM.

For `Cc1ccc2c(c1)c1cc[n+]2CCCCC[n+]2ccc(c3cc(C)ccc32)NCCCCCN1`, the EMR in assay [2] worked out at 2. Further, the IC50 in assay [1] is 3.8 nM.

For `Fc1ccc2c(c1)c1cc[n+]2Cc2cccc(c2)C[n+]2ccc(c3cc(F)ccc32)NCc2ccc(cc2)CN1`, the EMR in assay [2] stood at 6.9. In addition, the 50% inhibitory concentration (IC50) in assay [1] came out at 17 nM.

On to `c1ccc2c(c1)c1cc[n+]2CCOCC[n+]2ccc(c3ccccc32)NCCSCCN1`, for which, in assay [2], the EMR was 17. Also, the concentration for half-maximal inhibition (IC50) in assay [1] was determined as 58 nM.

With `c1ccc2c(c1)c1cc[n+]2Cc2ccc(cc2)C[n+]2ccc(c3ccccc32)NCCCCCN1`, the EMR in assay [2] came out at 1.8. The IC50 in assay [1] was determined as 4.4 nM.

For the compound `c1ccc2c(c1)c1cc[n+]2CCCCC[n+]2ccc(c3ccccc32)SCCCCCS1`, the EMR in assay [2] turned out to be 25. The IC50 in assay [1] stood at 124 nM.

For the compound `FC1(F)CNc2cc[n+](c3ccccc23)CCCCC[n+]2ccc(c3ccccc32)NCC(F)(F)C1(F)F`, the EMR in assay [2] came to 13.5. Also, the IC50 in assay [1] came to 33 nM.

In the case of `c1ccc2c(c1)c1cc[n+]2CCCCC[n+]2ccc(c3ccccc32)NCc2ccc(cc2)CN1`, in assay [3], the IC50 is 60 nM.

Regarding `OC1CCNc2cc[n+](c3ccccc23)CCCCC[n+]2ccc(c3ccccc32)NCC1`, the EMR in assay [2] was 0.91. In addition, the IC50 in assay [1] worked out at 3.2 nM.

`Cc1ccc2c(c1)c1cc[n+]2Cc2cccc(c2)C[n+]2ccc(c3cc(C)ccc32)NCc2ccc(cc2)CN1`: the EMR in assay [2] came to 7.6. Moreover, in assay [1], the 50% inhibitory concentration (IC50) came out at 19 nM.

For `c1cc2cc(c1)CNc1cc[n+](c3ccccc13)CCCCC[n+]1ccc(c3ccccc31)NC2` [listing 2 of 3 here], the EMR in assay [2] was found to be 12.

On to `Oc1ccc2c(c1)c1cc[n+]2CCCCC[n+]2ccc(c3cc(O)ccc32)NCCCCCN1`, for which, in assay [2], the EMR worked out at 1.8. The IC50 in assay [1] is 3.9 nM.

As to `Fc1ccc2c(c1)c1cc[n+]2CCCCC[n+]2ccc(c3cc(F)ccc32)NCCCCCN1`, in assay [2], the EMR was 2.1. Also, the IC50 in assay [1] was determined as 4.1 nM.

Turning to `COc1ccc2c3cc[n+](c2c1)Cc1cccc(c1)C[n+]1ccc(c2ccc(OC)cc21)NCc1ccc(cc1)CN3`, the EMR in assay [2] was determined as 4.1. In addition, the IC50 in assay [1] was determined as 9.8 nM.

Consider `FC(F)(F)c1ccc2c3cc[n+](c2c1)CCCCC[n+]1ccc(c2ccc(C(F)(F)F)cc21)NCCCCCN3`, for which, in assay [2], the EMR was found to be 1.6. Moreover, the IC50 in assay [1] turned out to be 8.1 nM.

For `Nc1ccc2c(c1)c1cc[n+]2CCCCC[n+]2ccc(c3cc(N)ccc32)NCCCCCN1`, the EMR in assay [2] is 1.04. Further, the IC50 in assay [1] worked out at 2.3 nM.

`c1ccc2c(c1)c1cc[n+]2CCOCC[n+]2ccc(c3ccccc32)NCCOCCN1`: the EMR in assay [2] stood at 5.1. In assay [1], the IC50 is 17 nM.

With `c1ccc2c(c1)c1cc[n+]2CCCCC[n+]2ccc(c3ccccc32)NCCC2(CCN1)OCCO2`, the EMR in assay [2] is 60. Also, the IC50 in assay [1] came out at 214 nM.

For the compound `COc1c2cccc1CNc1cc[n+](c3ccccc13)CCCCC[n+]1ccc(c3ccccc31)NC2`, the EMR in assay [2] stood at 38. The concentration for half-maximal inhibition (IC50) in assay [1] worked out at 97 nM.

Take `O=C1CCNc2cc[n+](c3ccccc23)CCCCC[n+]2ccc(c3ccccc32)NCC1`: the EMR in assay [2] was 3.6. Also, the IC50 in assay [1] was 12 nM.

As for `c1cc2cc(c1)C[n+]1ccc(c3ccccc31)NCC1CCC(CC1)CNc1cc[n+](c3ccccc13)C2`, the EMR in assay [2] is 0.81. The IC50 in assay [1] turned out to be 1.7 nM.

On to `COc1ccc2c(c1)c1cc[n+]2Cc2cccc(c2)C[n+]2ccc(c3cc(OC)ccc32)NCc2ccc(cc2)CN1`, for which the EMR in assay [2] is 7.4. For the same compound, the concentration for half-maximal inhibition (IC50) in assay [1] was found to be 15 nM.

On to `c1cc2cc(c1)CNc1cc[n+](c3ccccc13)CCCCC[n+]1ccc(c3ccccc31)NC2` [listing 3 of 3 here], for which the IC50 in assay [3] turned out to be 31 nM.

In the case of `Nc1ccc2c(c1)c1cc[n+]2Cc2cccc(c2)C[n+]2ccc(c3cc(N)ccc32)NCc2ccc(cc2)CN1`, the EMR in assay [2] was determined as 1.7. Besides, in assay [1], the IC50 is 3.7 nM.

For the compound `Clc1ccc2c(c1)c1cc[n+]2Cc2cccc(c2)C[n+]2ccc(c3cc(Cl)ccc32)NCc2ccc(cc2)CN1`, in assay [2], the EMR amounted to 8. In addition, the IC50 in assay [1] was 21 nM.

As to `CC1CCNc2cc[n+](c3ccccc23)CCCCC[n+]2ccc(c3ccccc32)NCC1`, in assay [2], the EMR came to 2.6. Further, the IC50 in assay [1] worked out at 5.9 nM.

For the compound `C1#CCNc2cc[n+](c3ccccc23)CCCCC[n+]2ccc(c3ccccc32)NC1`, the EMR in assay [2] turned out to be 5.6. In assay [1], the IC50 amounted to 14 nM.

Regarding `FC(F)(F)c1ccc2c(c1)c1cc[n+]2CCCCC[n+]2ccc(c3cc(C(F)(F)F)ccc32)NCCCCCN1`, in assay [2], the EMR amounted to 1.1. In assay [1], the IC50 was 4 nM.

As for `Clc1cc(Cl)c2c3cc[n+](c2c1)Cc1cccc(c1)C[n+]1ccc(c2c(Cl)cc(Cl)cc21)NCc1ccc(cc1)CN3`, the EMR in assay [2] was 10. Also, the half-maximal inhibitory concentration (IC50) in assay [1] came to 24 nM.

On to `CC1CC[n+]2ccc(c3ccccc32)NCCCCCNc2cc[n+](c3ccccc23)CC1`, for which the EMR in assay [2] is 1.7. Moreover, the IC50 in assay [1] is 3.8 nM.

Turning to `c1ccc2c(c1)c1cc[n+]2CCOCC[n+]2ccc(c3ccccc32)NCCCCCN1`, the EMR in assay [2] worked out at 1.4. Moreover, the IC50 in assay [1] turned out to be 4.8 nM.

Consider `Clc1ccc2c3cc[n+](c2c1)Cc1cccc(c1)C[n+]1ccc(c2ccc(Cl)cc21)NCc1ccc(cc1)CN3`, for which, in assay [2], the EMR was 7.3. Further, the IC50 in assay [1] worked out at 19 nM.

`c1ccc2c(c1)c1cc[n+]2CCSCC[n+]2ccc(c3ccccc32)NCCCCCN1`: the EMR in assay [2] was 1.2. Besides, the IC50 in assay [1] was found to be 4.1 nM.

As to `C1=C\CNc2cc[n+](c3ccccc23)CCCCC[n+]2ccc(c3ccccc32)NC/1`, the EMR in assay [2] is 6.1. For the same compound, in assay [1], the IC50 came out at 13 nM.

Turning to `c1ccc2c(c1)c1cc[n+]2CCCCC[n+]2ccc(c3ccccc32)NCCSCCN1`, in assay [2], the EMR was determined as 5.3. Moreover, the IC50 in assay [1] was 18 nM.

Turning to `c1ccc(CN2CCCCCN(Cc3ccccc3)c3cc[n+](c4ccccc34)CCCCC[n+]3ccc2c2ccccc23)cc1`, the EMR in assay [2] was found to be 25. Also, the IC50 in assay [1] was 123 nM.

With `Clc1ccc2c(c1)c1cc[n+]2CCCCC[n+]2ccc(c3cc(Cl)ccc32)NCCCCCN1`, the EMR in assay [2] is 1.1. The IC50 in assay [1] was determined as 3 nM.

In the case of `COc1ccc2c(c1)c1cc[n+]2CCCCC[n+]2ccc(c3cc(OC)ccc32)NCCCCCN1`, the EMR in assay [2] was found to be 3.1. The IC50 in assay [1] turned out to be 6.8 nM.

Turning to `Clc1cc(Cl)c2c3cc[n+](c2c1)CCCCC[n+]1ccc(c2c(Cl)cc(Cl)cc21)NCCCCCN3`, the EMR in assay [2] came out at 8.6. In addition, the IC50 in assay [1] turned out to be 21 nM.

Consider `CC1CCNc2cc[n+](c3ccccc23)CCC(C)CC[n+]2ccc(c3ccccc32)NCC1` (centres undefined), for which, in assay [2], the EMR stood at 2.3. Also, the IC50 in assay [1] was found to be 5.2 nM.

For `O=[N+]([O-])c1ccc2c(c1)c1cc[n+]2Cc2cccc(c2)C[n+]2ccc(c3cc([N+](=O)[O-])ccc32)NCc2ccc(cc2)CN1`, in assay [2], the EMR was determined as 2.6. In assay [1], the IC50 came out at 5.1 nM.

In the case of `Clc1ccc2c3cc[n+](c2c1)CCCCC[n+]1ccc(c2ccc(Cl)cc21)NCCCCCN3`, the EMR in assay [2] worked out at 0.53. In addition, the half-inhibitory concentration (IC50) in assay [1] worked out at 2.6 nM.

Regarding `FC(F)(F)c1ccc2c3cc[n+](c2c1)Cc1cccc(c1)C[n+]1ccc(c2ccc(C(F)(F)F)cc21)NCc1ccc(cc1)CN3`, the EMR in assay [2] worked out at 31. Besides, in assay [1], the IC50 was determined as 76 nM.

On to `c1ccc2c(c1)c1cc[n+]2CCCCC[n+]2ccc(c3ccccc32)NCC2CCC(CC2)CN1`, for which, in assay [2], the EMR came out at 54. Moreover, the IC50 in assay [1] turned out to be 114 nM.

For the compound `c1ccc2c(c1)c1cc[n+]2CCCCC[n+]2ccc(c3ccccc32)NCCOCCN1`, in assay [2], the EMR stood at 5. Moreover, in assay [1], the IC50 worked out at 17 nM.

On to `c1ccc2c(c1)c1cc[n+]2CCSCC[n+]2ccc(c3ccccc32)NCCSCCN1`, for which the EMR in assay [2] stood at 12. In assay [1], the IC50 worked out at 42 nM.

In the case of `Oc1c2cccc1CNc1cc[n+](c3ccccc13)CCCCC[n+]1ccc(c3ccccc31)NC2`, the EMR in assay [2] was found to be 153. In addition, the IC50 in assay [1] amounted to 394 nM.

Turning to `c1ccc2c(c1)c1cc[n+]2CCSCC[n+]2ccc(c3ccccc32)NCCOCCN1`, in assay [2], the EMR was found to be 11. The IC50 in assay [1] came out at 37 nM.

`O=[N+]([O-])c1ccc2c(c1)c1cc[n+]2CCCCC[n+]2ccc(c3cc([N+](=O)[O-])ccc32)NCCCCCN1`: in assay [2], the EMR came to 2.1. In addition, the IC50 in assay [1] is 4.1 nM.

Take `c1cc2cc(c1)C[n+]1ccc(c3ccccc31)NCc1ccc(cc1)CNc1cc[n+](c3ccccc13)C2`: the EMR in assay [2] was found to be 1.44. In addition, in assay [1], the IC50 is 4.1 nM.

Consider `FC(F)(F)Oc1ccc2c(c1)c1cc[n+]2Cc2cccc(c2)C[n+]2ccc(c3cc(OC(F)(F)F)ccc32)NCc2ccc(cc2)CN1`, for which the EMR in assay [2] amounted to 5.9. Also, the IC50 in assay [1] was determined as 15 nM.

On to `c1ccc2c(c1)c1cc[n+]2CCC2(CC[n+]3ccc(c4ccccc43)NCCC3(CCN1)OCCO3)OCCO2`, for which the EMR in assay [2] stood at 83. The IC50 in assay [1] was found to be 300 nM.

Regarding `Oc1c2cc(I)cc1CNc1cc[n+](c3ccccc13)CCCCC[n+]1ccc(c3ccccc31)NC2`, the EMR in assay [2] was 136. Moreover, the IC50 in assay [1] came to 348 nM.

For `C1=C\C[n+]2ccc(c3ccccc32)NCCCCCNc2cc[n+](c3ccccc23)C/1`, the EMR in assay [2] was 19. Also, in assay [1], the IC50 is 42 nM.
